Results as given in ChEMBL document CHEMBL4428038, “Overcoming chloroquine resistance in malaria: Design, synthesis and structure-activity relationships of novel chemoreversal agents” (Eur J Med Chem, 2016).
The source made the active and inactive calls. The rule behind the calls is not given here.

Legend:
[1] = Solubility of compound in DMSO at 10 uM; type: physicochemical
Outline: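 Solubility judged under the probe-3 uptake assay conditions. DMSO stocks were stored in aliquots and diluted to working concentration with PBS, protected from light. The compound was added to K1 parasite cultures (2.5% hematocrit, late-ring/early-trophozoite stage) with 6 of fluorescent CQ probe and incubated for 10 h at 37 °C.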

Plasmodium falciparum [2] = test: Intrinsic antimalarial activity against chloroquine-resistant Plasmodium falciparum NHP4559 harboring CRT K76T mutant assessed as reduction in parasite viability at 500 nM; type: functional, organism-based
Plasmodium falciparum [3] = test: Potentiation of chloroquine-induced antimalarial activity against chloroquine-sensitive Plasmodium falciparum HB3 isolate MRA-155 assessed as reduction in chloroquine IC50 at 500 nM relative to chloroquine alone; type: functional
[4] = test system: T1, Chloroquine resistance transporter (Plasmodium falciparum), Q9N623 [K76T]; test: Inhibition of CRT K76T mutant in chloroquine-resistant Plasmodium falciparum NHP4559 assessed as reversal of chloroquine resistance by measuring reduction in chloroquine IC50 at 500 nM relative to chloroquine alone
T1 sequence (whole entry): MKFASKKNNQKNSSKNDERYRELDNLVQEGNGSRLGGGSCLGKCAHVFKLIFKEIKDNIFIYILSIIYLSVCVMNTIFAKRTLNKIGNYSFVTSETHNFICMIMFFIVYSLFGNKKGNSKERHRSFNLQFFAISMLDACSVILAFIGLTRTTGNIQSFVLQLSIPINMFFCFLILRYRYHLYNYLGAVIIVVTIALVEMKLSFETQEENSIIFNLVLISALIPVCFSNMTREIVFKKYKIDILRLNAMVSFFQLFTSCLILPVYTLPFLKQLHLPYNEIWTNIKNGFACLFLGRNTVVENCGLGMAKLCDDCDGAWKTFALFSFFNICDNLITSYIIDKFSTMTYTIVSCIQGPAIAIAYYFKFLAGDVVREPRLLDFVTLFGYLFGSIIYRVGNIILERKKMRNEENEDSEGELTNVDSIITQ

[5] = Permeability of compound incubated for 16 hrs at pH 7.4 by PAMPA; type: ADME; settings: read-out: Peff
Plasmodium falciparum [6] = test: Intrinsic antimalarial activity against intermediate chloroquine-resistant Plasmodium falciparum 7G8 isolate MRA-154 harboring CRT SVMNT haplotype mutant assessed as reduction in parasite viability at 500 nM; type: functional, organism-based
[7] = test system: T1, Chloroquine resistance transporter (Plasmodium falciparum), Q9N623 [K76T]; test: Inhibition of CRT K76T mutant in chloroquine/artemisinin-resistant Plasmodium falciparum ARS233 assessed as reversal of chloroquine resistance by measuring reduction in chloroquine IC50 at 500 nM relative to chloroquine alone
[8] = Permeability of compound incubated for 6 hrs at pH 7.4 by PAMPA; type: ADME; settings: read-out: Peff
[9] = Aqueous kinetic solubility of compound in pH 7.4 solution incubated for 24 hrs; type: physicochemical; settings: aqueous solution pH 7.4, pH 7.4; read-out: Kinetic_solubility
[10] = Cytotoxicity against human AC10 cells assessed as reduction in cell viability by CellTiter-Glo assay; type: cell-based
Outline: (§1)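 For TAMH (hepatocyte line) and AC10 (cardiomyocyte line), viability was read by ATP luminescence (CellTiter-Glo), and the value reported is IC50.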

[11] = Therapeutic index, ratio of IC50 for human AC10 cells to EC50 for chloroquine-resistant Plasmodium falciparum K1 isolate MRA-159 CRT CVIET haplotype mutant; type: toxicity; settings: read-out: Ratio IC50/EC50
Outline: (§2)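 Host-cell IC50 was measured by ATP-luminescence viability assay in TAMH hepatocytes (mean of n = 4 independent determinations) or AC10 cardiomyocytes. Each IC50 was divided by the K1 EC50, the concentration of chemoreversal agent that halves the chloroquine concentration needed for 50% parasite inhibition.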

[12] = test system: Plasmodium falciparum 7G8; test: Inhibition of CRT SVMNT haplotype mutant in intermediate chloroquine-resistant Plasmodium falciparum 7G8 isolate MRA-154 t assessed as reversal of chloroquine resistance by measuring reduction in chloroquine IC50 at 500 nM relative to chloroquine alone
Plasmodium falciparum [13] = test: Intrinsic antimalarial activity against chloroquine/artemisinin-resistant Plasmodium falciparum NHP4773 harboring CRT K76T mutant assessed as reduction in parasite viability at 500 nM; type: functional, organism-based
[14] = Therapeutic index, ratio of IC50 for TAMH to EC50 for chloroquine-resistant Plasmodium falciparum K1 isolate MRA-159 CRT CVIET haplotype mutant; type: toxicity; settings: mouse, TAMH cells; read-out: Ratio IC50/EC50; outline: as §2
[15] = test system: T1, Chloroquine resistance transporter (Plasmodium falciparum), Q9N623 [K76T]; test: Inhibition of CRT K76T mutant in chloroquine-resistant Plasmodium falciparum Dd2 isolate MRA-156 assessed as reversal of chloroquine resistance by measuring reduction in chloroquine IC50 at 500 nM relative to chloroquine alone
[16] = Resistance index, ratio of chloroquine IC50 for chloroquine-resistant Plasmodium falciparum K1 isolate MRA-159 CRT CVIET haplotype mutant to chloroquine IC50 for chloroquine-sensitive Plasmodium falciparum 3D7 isolate MRA-102 at 500 nM
Outline: (§3)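 Chloroquine IC50 was measured with the chemoreversal agent fixed at 500 nM in K1 or 7G8 and in sensitive 3D7 (means, n = 3). The resistance ratio is the chloroquine IC50 in K1 or 7G8 divided by the chloroquine IC50 in 3D7.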

Plasmodium falciparum [17] = test: Intrinsic antimalarial activity against chloroquine-sensitive Plasmodium falciparum HB3 isolate MRA-155 assessed as reduction in parasite viability at 500 nM; type: functional, organism-based
Plasmodium falciparum K1 [18] = test: Inhibition of CRT CVIET haplotype mutant in chloroquine-resistant Plasmodium falciparum K1 isolate MRA-159 assessed as reversal of chloroquine resistance by measuring reduction in chloroquine IC50 at 500 nM relative to chloroquine alone
[19] = test system: T1, Chloroquine resistance transporter (Plasmodium falciparum), Q9N623 [K76T]; test: Inhibition of CRT K76T mutant in chloroquine/artemisinin-resistant Plasmodium falciparum NHP4773 assessed as reversal of chloroquine resistance by measuring reduction in chloroquine IC50 at 500 nM relative to chloroquine alone
[20] = Inhibition of CRT CVIET haplotype mutant in chloroquine-resistant Plasmodium falciparum K1 isolate MRA-159 assessed as reversal of chloroquine resistance by measuring reduction in chloroquine IC50 relative to chloroquine alone
Outline: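 Chloroquine IC50 was determined in the presence of a fixed 500 nM chemoreversal agent, against chloroquine alone. The RMI is the ratio of chloroquine IC50 with agent to chloroquine IC50 alone. Mean of n = 3; two-tailed t test versus chloroquine without agent.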

Plasmodium falciparum [21] = test: Intrinsic antimalarial activity against chloroquine-sensitive Plasmodium falciparum 3D7 isolate MRA-102 assessed as reduction in parasite viability at 500 nM; type: functional, organism-based
[22] = test system: T1, Chloroquine resistance transporter (Plasmodium falciparum), Q9N623 [K76T]; test: Inhibition of CRT K76T mutant in chloroquine/artemisinin-resistant Plasmodium falciparum ARS272 assessed as reversal of chloroquine resistance by measuring reduction in chloroquine IC50 at 500 nM relative to chloroquine alone
Plasmodium falciparum [23] = test: Intrinsic antimalarial activity against chloroquine/artemisinin-resistant Plasmodium falciparum ARS233 harboring CRT K76T mutant assessed as reduction in parasite viability at 500 nM; type: functional, organism-based
Plasmodium falciparum [24] = test: Intrinsic antimalarial activity against chloroquine/artemisinin-resistant Plasmodium falciparum ARS272 harboring CRT K76T mutant assessed as reduction in parasite viability at 500 nM; type: functional, organism-based
[25] = Resistance index, ratio of chloroquine IC50 for intermediate chloroquine-resistant Plasmodium falciparum 7G8 isolate MRA-154 CRT SVMNT haplotype mutant to chloroquine IC50 for chloroquine-sensitive Plasmodium falciparum 3D7 isolate MRA-102 at 500 nM; outline: as §3
TAMH = test: Cytotoxicity against TAMH assessed as reduction in cell viability by CellTiter-Glo assay; type: cell-based; settings: Mus musculus; outline: as §1
Plasmodium falciparum [26] = test: Intrinsic antimalarial activity against chloroquine-resistant Plasmodium falciparum K1 isolate MRA-159 harboring CRT CVIET haplotype mutant assessed as reduction in parasite viability at 500 nM; type: functional, organism-based
Plasmodium falciparum K1 [27] = test: Inhibition of CRT CVIET haplotype mutant in Plasmodium falciparum K1 isolate MRA-159 infected in erythrocytes assessed as chloroquine-coumarin probe accumulation at 10 uM after 10 hrs by Hoechst 33342 staining based flow cytometry (reference value: 35.57 +/- 3.84%); type: cell-based; parameters: scale not given: the % may be the effect or the level left
Outline: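 Infected erythrocyte cultures at 2.5% hematocrit and 7–12% parasitemia, synchronized to late-ring/early-trophozoite stage, were incubated with chloroquine-coumarin probe plus test agent for 10 h at 37 C. Cells were then washed, resuspended in PBS and read by flow cytometry (405 nm excitation, 450/50 filter). Hoechst-stained duplicate wells set parasitemia. Uptake = % infected erythrocytes fluorescent. Controls: PBS (negative), desipramine and parent compound (positive). ≥3 independent experiments; mean ± SEM.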

Plasmodium falciparum [28] = test: Intrinsic antimalarial activity against chloroquine-resistant Plasmodium falciparum Dd2 isolate MRA-156 harboring CRT K76T mutant assessed as reduction in parasite viability at 500 nM; type: functional, organism-based
Plasmodium falciparum [29] = test: Potentiation of chloroquine-induced antimalarial activity against chloroquine-sensitive Plasmodium falciparum 3D7 isolate MRA-102 assessed as reduction in chloroquine IC50 at 500 nM relative to chloroquine alone; type: functional

SMILES: CC(C)(C)OC(=O)N1CCN(C2Cc3ccccc3Sc3ccccc32)CC1 (stereo unspecified)
- solubility [1]: Insoluble

SMILES: NC(=O)C(CCN1CCC(O)(c2ccc(Cl)cc2)CC1)(c1ccccc1)c1ccccc1
- Activity (Plasmodium falciparum [2]): inactive
- Ratio IC50 (Plasmodium falciparum [3]): 1.06
- Ratio IC50 [4]: 1.01
- Papp at 16 h [5]: 1.78 ×10⁻⁶ cm/s
- Activity (Plasmodium falciparum [6]): inactive
- Ratio IC50 [7]: 0.91
- Papp at 6 h [8]: 0.65 ×10⁻⁶ cm/s
- solubility kinetic at 24 h [9]: > 450 µg/mL
- IC50 [10]: 45.2 µM
- selectivity ratio [11]: 94
- Ratio IC50 [12]: 1.25
- Activity (Plasmodium falciparum [13]): inactive
- selectivity ratio [14]: 210
- Ratio IC50 [15]: 1.16
- Ratio IC50 [16]: 14.8
- Activity (Plasmodium falciparum [17]): inactive
- Ratio IC50 (Plasmodium falciparum K1 [18]): 0.89
- Ratio IC50 [19]: 0.96
- EC50 [20]: 0.482 µM
- Activity (Plasmodium falciparum [21]): inactive
- Ratio IC50 [22]: 0.94
- Activity (Plasmodium falciparum [23]): inactive
- Activity (Plasmodium falciparum [24]): inactive
- Ratio IC50 [25]: 6.2
- IC50 (TAMH): 101 µM
- Activity (Plasmodium falciparum [26]): inactive
- Activity (Plasmodium falciparum K1 [27]): 73.5%
- Activity (Plasmodium falciparum [28]): inactive
- Ratio IC50 (Plasmodium falciparum [29]): 1.23

SMILES: CN1CCN(C2Cc3ccccc3Sc3ccccc32)CC1 (stereo unspecified)
- solubility [1]: Insoluble
